# Experimental data: ChEMBL document CHEMBL1159115, “Piperidine-derived gamma-secretase modulators” (Bioorg Med Chem Lett, 2010)
# Legend:
# Gamma-secretase [1] = assay: Inhibition of gamma-secretase in human SHSY5Y cells expressing human recombinant APP assessed as amyloid beta42 formation by ELISA; type: cell-based; details: sh-sy5y; in the assay text read “amyloid beta40 formation” for “amyloid beta42 formation”
# Summary of the method: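 SH-SY5Y cells overexpressing human APP Swedish variant were incubated with compound for 48 h. Secreted Aβ42 and Aβ40 were measured by immunoassay (MSD electrochemiluminescence or AlphaLISA).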
# Gamma-secretase [2] = assay: Inhibition of gamma-secretase in human SHSY5Y cells expressing human recombinant APP assessed as amyloid beta40 formation by ELISA; type: cell-based; details: sh-sy5y; in the assay text read “amyloid beta42 formation” for “amyloid beta40 formation”
# Summary of the method: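 SH-SY5Y cells overexpressing human APP Swedish variant exposed to compound for 48 h; Aβ40 (and Aβ42) in the cell medium quantified by ELISA, either Meso Scale Discovery or AlphaLISA format. Compounds also cross-screened for inhibition of Notch processing.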
# [3] = Inhibition of gamma-secretase expressed in african green monkey CV1 cells coexpressing Gal4 DNA-binding/transactivation domain assessed as inhibition of notch processing by luciferase reporter assay; type: cell-based; details: CV-1
# [4] = target: T1, Gamma-secretase (Homo sapiens) (UniProt Q96BI3+Q9NZ42+Q8WW43+P49768+Q92542+P49810); assay: Inhibition of gamma-secretase in human SHSY5Y cells expressing human recombinant APP assessed as amyloid beta40 formation at 20 uM by ELISA; details: SH-SY5Y
# CV-1 = assay: Inhibition of gamma-secretase expressed in african green monkey CV1 cells coexpressing Gal4 DNA-binding/transactivation domain assessed as inhibition of notch processing by luciferase reporter assay at 20 uM; type: cell-based
# SH-SY5Y = assay: Cytotoxicity against human SH-SY5Y cells after 24 hrs by WST1 assay; type: cell-based
# Gamma-secretase [5] = assay: Inhibition of gamma-secretase in human SHSY5Y cells expressing human recombinant APP assessed as effect on Abeta40 level after 24 hrs by DELFIA; type: cell-based; details: sh-sy5y
# Gamma-secretase [6] = assay: (§1) Inhibition of gamma-secretase in human SHSY5Y cells expressing human recombinant APP assessed as decrease in Abeta42 level after 24 hrs by DELFIA; type: cell-based; details: sh-sy5y
# [7] = target: T1, Gamma-secretase (Homo sapiens); assay: as §1; type: cell-based; details: SH-SY5Y
# Gamma-secretase [8] = assay: (§2) Inhibition of gamma-secretase in human SHSY5Y cells expressing human recombinant APP assessed as increase in Abeta38 level after 24 hrs by DELFIA; type: cell-based; details: sh-sy5y
# [9] = target: T1, Gamma-secretase (Homo sapiens); assay: as §2; type: cell-based; details: SH-SY5Y
# Gamma-secretase [10] = assay: Inhibition of gamma-secretase in human SHSY5Y cells expressing human recombinant APP assessed as decrease in total Abeta level after 24 hrs by DELFIA; type: cell-based; details: sh-sy5y
# [11] = Clearance in rat blood at 1 mg/kg, iv and 2 mg/kg, po; type: ADME, organism-based
# Summary of the method: (§3)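 Rat PK: iv 1 mg/kg paired with oral 3 mg/kg or 2 mg/kg; values are the mean from three animals. Oral bioavailability was measured with the sodium salt in 1% methylcellulose vehicle.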
# [12] = Clearance in dog blood at 1 mg/kg, iv and 1 mg/kg, po; type: ADME, organism-based, Canis lupus familiaris
# Summary of the method: (§4)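 Dog PK: iv and oral doses each 1 mg/kg; data from a single animal. Oral bioavailability was measured with the sodium salt in 1% methylcellulose vehicle.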
# [13] = Oral bioavailability in rat at 2 mg/kg; type: ADME, organism-based; details: in vivo; summary of the method: as §3
# [14] = Volume of distribution at steady state in dog at 1 mg/kg, iv and 1 mg/kg, po; type: ADME, organism-based, Canis lupus familiaris; details: in vivo, read-out: Vdss; summary of the method: as §4
# [15] = Half life in rat at 1 mg/kg, iv and 2 mg/kg, po; type: ADME, organism-based; details: in vivo; summary of the method: as §3
# [16] = Half life in dog at 1 mg/kg, iv and 1 mg/kg, po; type: ADME, organism-based, Canis lupus familiaris; details: in vivo; summary of the method: as §4
# [17] = Volume of distribution at steady state in rat at 1 mg/kg, iv and 2 mg/kg, po; type: ADME, organism-based; details: in vivo, read-out: Vdss; summary of the method: as §3
# [18] = Oral bioavailability in dog at 1 mg/kg; type: ADME, organism-based, Canis lupus familiaris; details: in vivo; summary of the method: as §4
SMILES,pIC50 (Gamma-secretase [1]),pIC50 (Gamma-secretase [2]),IC50 [3] [µM],inhibition [4] [%],inhibition (CV-1) [%],other results
CC(C)CC[C@H](c1ccnc(C(F)(F)F)n1)N1CC[C@@H](CC(=O)[O-])C[C@H]1c1ccc(C(F)(F)F)cc1.[Na+],4.9,6.4,3.98,–,–,–
O=C([O-])C[C@@H]1CCN([C@@H](c2ccc(C(F)(F)F)nc2)C2CCCCC2)[C@H](c2ccc(C(F)(F)F)cc2)C1.[Na+],4.6,5.4,–,–,–,–
CC[C@H](c1ccc(C(F)(F)F)nc1)N1CC[C@@H](CC(=O)[O-])C[C@H]1c1ccc(C(F)(F)F)cc1.[Na+],< 4.7,5,> 20,20,10,–
CC(C)CC[C@H](c1ccc(C(F)(F)F)cn1)N1CC[C@@H](CC(=O)[O-])C[C@H]1c1ccc(C(F)(F)F)cc1.[Na+],4.9,6.5,12.6,–,–,–
CCCCCC[C@H](c1ccc(C(F)(F)F)nc1)N1CC[C@@H](CC(=O)[O-])C[C@H]1c1ccc(C(F)(F)F)cc1.[Na+],4.8,6.3,5.01,–,–,IC50 (SH-SY5Y): > 100 µM; pIC50 (Gamma-secretase [5]): 4.6; pIC50 (Gamma-secretase [6]): 6; Activity [7]: Dose-dependent effect; pEC50 (Gamma-secretase [8]): 6.3; Activity [9]: Dose-dependent effect; pIC50 (Gamma-secretase [10]): 4
O=C([O-])C[C@@H]1CCN([C@H](CCc2ccccc2)c2ccc(C(F)(F)F)nc2)[C@H](c2ccc(C(F)(F)F)cc2)C1.[Na+],< 4.7,5.7,> 20,40,32,–
O=C([O-])C[C@@H]1CCN([C@@H](c2ccc(C(F)(F)F)nc2)C2CC2)[C@H](c2ccc(C(F)(F)F)cc2)C1.[Na+],4.3,5.1,> 20,–,23,IC50 (SH-SY5Y): > 100 µM; pIC50 (Gamma-secretase [5]): < 4; pIC50 (Gamma-secretase [6]): 6; Activity [7]: Dose-dependent effect; pEC50 (Gamma-secretase [8]): 5; Activity [9]: Dose-dependent effect; pIC50 (Gamma-secretase [10]): < 4
CCC[C@@H](C(=O)O)c1cc(OCc2ccccc2)cc(-c2ccc(C(F)(F)F)cc2)c1,<= 4.8,–,> 20,32,20,IC50 (SH-SY5Y): > 100 µM; pIC50 (Gamma-secretase [5]): < 4; pIC50 (Gamma-secretase [6]): 5.8; Activity [7]: Dose-dependent effect; pEC50 (Gamma-secretase [8]): 5.9; Activity [9]: Dose-dependent effect; pIC50 (Gamma-secretase [10]): < 4; IC50 (Gamma-secretase [2]): 3.98 µM
CC(C)CC[C@H](c1cnc(C(F)(F)F)cn1)N1CC[C@@H](CC(=O)[O-])C[C@H]1c1ccc(C(F)(F)F)cc1.[Na+],4.7,6.4,> 20,–,21,–
CC(C)C[C@H](c1ccc(C(F)(F)F)nc1)N1CC[C@@H](CC(=O)[O-])C[C@H]1c1ccc(C(F)(F)F)cc1.[Na+],4.5,6.2,> 20,–,25,–
Cc1cccc([C@@H](CCC(C)C)N2CC[C@@H](CC(=O)[O-])C[C@H]2c2ccc(C(F)(F)F)cc2)n1.[Na+],4.8,5.9,> 20,–,4,–
O=C([O-])C[C@@H]1CCN([C@H](Cc2ccccc2)c2ccc(C(F)(F)F)nc2)[C@H](c2ccc(C(F)(F)F)cc2)C1.[Na+],5,5.8,> 20,–,34,–
COCCC[C@H](c1ccc(C(F)(F)F)nc1)N1CC[C@@H](CC(=O)[O-])C[C@H]1c1ccc(C(F)(F)F)cc1.[Na+],4.5,5,> 20,–,10,–
O=C([O-])C[C@@H]1CCN([C@H](c2ccc(C(F)(F)F)cc2)c2ccc(C(F)(F)F)nc2)[C@H](c2ccc(C(F)(F)F)cc2)C1.[Na+],<= 4.8,5.9,7.94,33,–,–
CC(C)CC[C@H](c1ncc(C(C)C)cn1)N1CC[C@@H](CC(=O)[O-])C[C@H]1c1ccc(C(F)(F)F)cc1.[Na+],< 4.7,6.1,> 20,22,27,–
CC(C)CC[C@H](c1ccc(C2CC2)nc1)N1CC[C@@H](CC(=O)[O-])C[C@H]1c1ccc(C(F)(F)F)cc1.[Na+],< 4.7,6.2,> 20,31,15,–
CCCC[C@H](c1ccc(C(F)(F)F)nc1)N1CC[C@@H](CC(=O)[O-])C[C@H]1c1ccc(C(F)(F)F)cc1.[Na+],4.8,6.2,> 20,–,33,IC50 (SH-SY5Y): > 100 µM; pIC50 (Gamma-secretase [5]): 4.4; pIC50 (Gamma-secretase [6]): 6; Activity [7]: Dose-dependent effect; pEC50 (Gamma-secretase [8]): 5.5; Activity [9]: Dose-dependent effect; pIC50 (Gamma-secretase [10]): < 4
CC(C)CC[C@H](c1ncc(C(F)(F)F)cn1)N1CC[C@@H](CC(=O)[O-])C[C@H]1c1ccc(C(F)(F)F)cc1.[Na+],< 4.7,6.1,25.1,17,–,clearance [11]: 9 mL/min/kg; clearance [12]: 5 mL/min/kg; bioavailability [13]: 95%; Vd [14]: 1.2 L/kg; half-life [15]: 3 h; half-life [16]: 3.1 h; Vd [17]: 3 L/kg; bioavailability [18]: > 100%
O=C(O)Cc1ccc(-c2ccc(C(F)(F)F)cc2)c(-c2ccc(C(F)(F)F)cc2)c1,< 4.7,5.7,> 20,13,23,IC50 (SH-SY5Y): > 100 µM; pIC50 (Gamma-secretase [5]): < 4; pIC50 (Gamma-secretase [6]): 5.7; Activity [7]: Dose-dependent effect; pEC50 (Gamma-secretase [8]): 5.1; Activity [9]: Dose-dependent effect; pIC50 (Gamma-secretase [10]): < 4
CCCCC[C@H](c1ccc(C(F)(F)F)nc1)N1CC[C@@H](CC(=O)[O-])C[C@H]1c1ccc(C(F)(F)F)cc1.[Na+],5.1,5.9,15.8,–,–,–
CC(C)[C@H](O)C(=O)N[C@@H](C)C(=O)N[C@@H]1C(=O)N(C)CCc2ccccc21 [SEMAGACESTAT],7.4,7.4,0.316,–,–,IC50 (SH-SY5Y): > 100 µM; pIC50 (Gamma-secretase [5]): 6.7; pIC50 (Gamma-secretase [6]): 6.9; Activity [7]: Dose-dependent effect; pEC50 (Gamma-secretase [8]): 6.9; Activity [9]: Dose-dependent effect; pIC50 (Gamma-secretase [10]): 7
CC(C)CC[C@H](c1ccc(C(F)(F)F)nn1)N1CC[C@@H](CC(=O)[O-])C[C@H]1c1ccc(C(F)(F)F)cc1.[Na+],4.6,5.9,> 20,–,17,–
CC(C)[C@H](c1ccc(C(F)(F)F)nc1)N1CC[C@@H](CC(=O)[O-])C[C@H]1c1ccc(C(F)(F)F)cc1.[Na+],< 4.7,5.4,> 20,24,21,IC50 (SH-SY5Y): > 100 µM; pIC50 (Gamma-secretase [5]): < 4; pIC50 (Gamma-secretase [6]): 6; Activity [7]: Dose-dependent effect; pEC50 (Gamma-secretase [8]): 5; Activity [9]: Dose-dependent effect; pIC50 (Gamma-secretase [10]): < 4
CC(C)CC[C@H](c1cnc(C(F)(F)F)nc1)N1CC[C@@H](CC(=O)[O-])C[C@H]1c1ccc(C(F)(F)F)cc1.[Na+],4.7,6.4,20,–,–,–
O=C([O-])C[C@@H]1CCN([C@H](CC2CCC2)c2ccc(C(F)(F)F)nc2)[C@H](c2ccc(C(F)(F)F)cc2)C1.[Na+],5.5,6.6,> 20,–,17,–
